Test results taken from ChEMBL document CHEMBL3407478, “Development of a series of aryl pyrimidine kynurenine monooxygenase inhibitors as potential therapeutic agents for the treatment of Huntington's disease” (J Med Chem, 2015).

Columns and labels:
Plasma [1] = test: Dose normalized AUC (0 to infinity) in Sprague-Dawley rat plasma at 6.2 mg equivalents/kg, iv; type: ADME, cell-free
Plasma [2] = test: Dose normalized AUC (0 to infinity) in Sprague-Dawley rat plasma at 10 mg equivalents/kg, po after 0.25 to 12 hrs; type: ADME, organism-based; details: in vivo
Method in brief: (§1)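 Male Sprague-Dawley rats given a single oral dose of 10 mg equiv/kg as a 2 mg equiv/mL solution in 10% hydroxypropyl-β-cyclodextrin. Plasma, liver, kidney, cortex, striatum and CSF levels were measured from 0.25 to 12 h. Brain tissue was taken from nonperfused brains. CSF AUCN covers 0–8 h because the elimination phase was undefined.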

Cerebrospinal fluid = test: Dose normalized AUC (0 to infinity) in Sprague-Dawley rat CSF at 10 mg equivalents/kg, po after 0 to 8 hrs; type: ADME, organism-based; details: in vivo; method in brief: as §1
Plasma [3] = test: Dose normalized AUC (0 to infinity) in wild-type FVB/N mouse plasma at 5 mg equivalents/kg, iv by LC-MS/MS analysis; type: ADME, organism-based; details: in vivo
Method in brief: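 Male mice given a single 5 mg equiv/kg iv bolus: FVB wild type, Bcrp(−/−), Mdr1a/b(−/−) and Mdr1a/b(−/−)/Bcrp(−/−). Brain and plasma concentration–time profiles were used to derive dose-normalized AUC (0–infinity).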

[4] = Fraction unbound in rat plasma; type: ADME, cell-free
[5] = Fraction unbound in mouse plasma; type: ADME, cell-free
Rattus norvegicus = test: Inhibition of KMO in Sprague-Dawley rat plasma assessed as time duration for elevation in kynurenine plasma level at 10 mg/kg, po by […] analysis; type: functional
Method in brief: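 Sprague-Dawley rats given a single 10 mg/kg oral dose. KYN, 3-HK, KYNA and AA were quantified in plasma by LC-MS/MS at multiple time points.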

Work on `O=C(O)c1cc(-c2ccc(OC3CC3)c(Cl)c2)ncn1` yielded an AUC/dose (Plasma [1]) of 12 µM·kg·h/mg, an AUC/dose (Plasma [2]) of 5.3 µM·kg·h/mg and an AUC/dose (Cerebrospinal fluid) of 0.014 µM·kg·h/mg. It also gave an AUC/dose (Plasma [3]) of 3.1 µM·kg·h/mg, a fraction unbound [4] of 0.05 and a fraction unbound [5] of 0.036. The Time (Rattus norvegicus) was 8 h.
